SIRT5 block = SIRT5 desuccinylase inhibitors, primary screen, biochemical, fluorescence imaging, single point, set 5. NAD-dependent protein deacylase sirtuin-5, mitochondrial (Homo sapiens), Q9NXA8. Purified SirT5, succinyl-peptide AMC, trypsin-coupled fluorescence. inhibition, % at 15 µM. 330,000 compounds, 1.1% hits; in the data active = inhibition above about 15%
rRNA inh HTS = reduced GFP signal of wild-type E. coli, primary screen, bacterial rRNA inhibitor project, GFP/RFP fluorescence, OD600, single point; GFP signal change (wild-type ribosome), % (no concentration beside the values); E. coli WT GFP vs humanized-ribosome RFP mutants, 24 h; stronger effect = lower value; DMSO median 0, no signal -100; 350,000 compounds, 1.6% hits;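 active = significant combined selectivity score with lowered wild-type GFP, culture density cut under 30%, mutant RFP and density less affected; inactive = any of these conditions unmet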
Statin myotox sup = suppressors of statin myotoxicity in C2C12 myotubes, primary screen, cell-based, single point, plate reader | C2C12 myotubes + simvastatin, ATP luminescence, 48 h; scaled: DMSO 0, geranylgeraniol control 100 | rescue of ATP level, % at 7.49 µM | 330,000 compounds, 0.78% hits | AID 602340, 2012;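 active = mean ATP rescue above about 67%, or every replicate alone reaching that limit, limit read from the data, passing the limit was not always enough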;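 note: myotubes were challenged with 10 µM simvastatin during compound exposure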
FN deposition inh = inhibitors of fibronectin matrix deposition, primary screen, AH1F cells, Alexa488-fibronectin fluorescence, plate reader. AH1F fibroblasts, overnight. inhibition, % at 12.6 µM. 350,000 compounds, 0.086% hits. AID 743247, 2014;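 active = mean inhibition across replicates of 30% or more, regardless of how many single replicates reach that level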;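 note: positive control wells lacked labelled fibronectin entirely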
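test system = AH1F fibroblasts assembling fluorescent fibronectin matrix | quantity = 10000 AH1F cells per well | buffer or medium = DMEM plus 2% serum, read in PBS | doses = single dose, pinned | incubation = 1 h cell attachment, overnight exposure to compound and label | detection = fluorescence at 485 nm excitation, 525 nm emission | read-out basis = inhibition from reduced deposited-fibronectin fluorescence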
FGF22 binding = binders of human FGF22 protein, primary screen, FGF22 synaptogenesis inhibitor project, biophysical, thermal shift, single point | Fibroblast growth factor 22 (Homo sapiens), Q9HCT0 | recombinant FGF22 thermal shift, SYPRO orange fluorescence; percent of sucrose octasulfate shift, DMSO zero | activity (Tm shift, normalised), % at 9.99 µM | 340,000 compounds, 1.5% hits | AID 651658, 2012;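 active = mean Tm shift, scaled 0 neutral to 100 positive control, at about 1.3% or above, every replicate too, limit read from the data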
E-sel inducer = E-selectin induction in HUVECs, primary screen, imaging, HUVEC, immunofluorescence imaging, single point. AID 686992, 2013. 260,000 compounds, 0.37% hits. activation, % at 7.58 µM. normalized: neutral wells 0, TNF-alpha wells 100. P16581;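 active = mean E-selectin-positive cell signal at least 10% of the positive control, reached in at least 60% of replicates, without over 20% cell loss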
Target sequence (P16581 whole entry, looked up): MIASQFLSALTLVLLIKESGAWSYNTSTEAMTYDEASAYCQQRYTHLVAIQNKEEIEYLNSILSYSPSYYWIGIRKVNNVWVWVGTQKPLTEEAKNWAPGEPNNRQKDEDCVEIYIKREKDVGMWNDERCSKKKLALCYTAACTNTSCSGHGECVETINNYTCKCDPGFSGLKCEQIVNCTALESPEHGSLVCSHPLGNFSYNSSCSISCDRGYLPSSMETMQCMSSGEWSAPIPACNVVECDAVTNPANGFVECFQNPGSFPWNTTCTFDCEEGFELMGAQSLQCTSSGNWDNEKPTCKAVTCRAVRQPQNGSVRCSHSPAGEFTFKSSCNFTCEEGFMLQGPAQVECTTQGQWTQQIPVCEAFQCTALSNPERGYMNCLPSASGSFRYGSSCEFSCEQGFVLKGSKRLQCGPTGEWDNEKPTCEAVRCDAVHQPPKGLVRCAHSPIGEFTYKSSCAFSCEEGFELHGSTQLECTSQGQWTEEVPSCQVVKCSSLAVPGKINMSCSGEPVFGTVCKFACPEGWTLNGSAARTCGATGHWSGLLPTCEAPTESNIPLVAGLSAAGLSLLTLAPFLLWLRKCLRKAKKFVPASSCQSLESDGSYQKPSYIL
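Read-out basis: % PE-positive cells; Test system: HUVEC primary endothelial cells; Technique: immunofluorescence imaging; Dosing: single-point compound dose.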
Starred values were filed as active, the others as inactive; . = not tested or not shown. Compounds with a hit are over-represented: about 4% of the library has one in this group of screens.

SMILES	SIRT5 block	rRNA inh HTS	Statin myotox sup	FN deposition inh	FGF22 binding	E-sel inducer
O=C1/C(=C\c2ccccc2)C2OCC=C3CN4CCC56c7ccccc7N1C5C2C3CC46 (stereo not drawn)	2	-3	137*	-2	0	.
CCC(=NCCN1CCOCC1)c1c(O)n(C2CCCCC2)c(=O)[nH]c1=O	0	6	.	13	0	30*
COC(=O)[C@H]1[C@H](CO)[C@H]2Cn3c(ccc(C4=CCCCC4)c3=O)[C@@H]1N2CC1CC1	4	1	-15	.	0	0
CCC(=Nc1ccc2c(c1)CCC2)c1c(O)n(C)c(=O)n(C)c1=O	.	.	112*	.	.	.
Cc1ccc2c(c1)C1CN(C)CCC1N2C(=O)c1cccnc1Cl (stereo not drawn)	-1	9	1	-14	0	10
Cc1ccc(-n2c(O)c(/C=N/N3CCCCC3c3cccnc3)c(=O)[nH]c2=S)cc1 (stereo not drawn)	6	8	.	-4	43*	.
CCN1/C(=C/C=C/C2=[N+](CC)c3ccccc3C2(C)C)C(C)(C)c2ccccc21	3	103	-198	-61	0	131*
CC12CCC3C(CC=C4CC5(CCC43C)OCCO5)C1CCC2=O (stereo not drawn)	8	.	-6	-13	44*	1
COCOC1CCC2C3CCC4=CC(=O)CCC4=C3C=CC12C (stereo not drawn)	5	.	2	1	0	.
CN1C(=O)C(C2c3ccccc3C(=O)N2Cc2ccccc2)C(=O)N(C)C1=O (stereo not drawn)	.	.	108*	.	.	.
O=C(COC(=O)c1cccc(O)c1)Nc1ccc(Cl)cc1C(=O)c1ccccc1	1	-23*	.	2	52*	.
O=C1C2CCCN2C(c2cccnc2)N1c1nccs1 (stereo not drawn)	.	.	155*	-10	.	.
CCOC(=O)[C@]12Cc3cc(N(C)C)ccc3[C@H]1N(Cc1ccccc1)C(=O)c1ccccc12	.	-1	95*	-6	0	0
O=C1NCN(c2ccccc2)C12CCN(C(c1nnnn1Cc1ccccc1)C1CC1)CC2 (stereo not drawn)	-4	-55	11	3	0	0
CCOC(=O)[C@]12Cc3cc(Cl)ccc3[C@H]1N(Cc1ccccc1)C(=O)c1ccccc12	3	-1	29	-8	0	0
N#CC1=C(N)Oc2c(c(=O)sc3ccccc23)C1c1ccncc1 (stereo not drawn)	16*	1	.	-6	1	0
NCCc1c(Cc2ccccc2)[nH]c2ccccc12	-1	-20*	10	-16	0	4
CCOC(=O)c1cnc(SCc2ccc(Cl)c(Cl)c2)nc1N1CC1	-1	-7.9*	-7	-3	0	0
COC(=O)[C@H]1[C@H](CO)[C@H]2Cn3c(ccc(C4=CCCCC4)c3=O)[C@@H]1N2CC1CCCCC1	-6	-26	.	.	.	-1
O=C(Cc1ccccn1)N1CCCCN2[C@H](CO)[C@H](c3ccc(C#Cc4ccccc4)cc3)[C@H]2C1	2	-7	.	.	0	0
COc1ccc(F)cc1C(=O)C1CCCN(Cc2cnc(C)s2)C1 (stereo not drawn)	-1	.	.	1	0	.
O=P(Nc1ccccc1)(Nc1ccccc1)Oc1cccc(Cl)c1	-2	-57	97*	.	.	.
O=C(Cc1cccnc1)N1CCCCN2[C@H](CO)[C@@H](c3ccc(/C=C/c4ccccc4)cc3)[C@@H]2C1	-6	-58	.	.	0	-1
CCC(=NCCCN(CC)CC)c1c(O)n(C2CCCCC2)c(=O)[nH]c1=O	.	.	0	15	.	.
Cc1cccn2c(=O)c3c(nc12)N1CCCCCC1C1(C3)C(=O)N(C)C(=O)N(C)C1=O (stereo not drawn)	.	16	.	-7	0	55*
SMILES	SIRT5 block	rRNA inh HTS	Statin myotox sup	FN deposition inh	FGF22 binding	E-sel inducer
Cc1[nH]c2ccc(OCc3ccccc3)cc2c1CCN	-4	9	-95	-6	0	0
CN(C)c1cccc(CN2CCN(c3ccccc3)CC2)c1	15*	8	-3	.	0	1
CC(=O)N1C[C@@H]2C(c3ccc(Br)cc3)[C@H](C1)N2CC1CC1 (stereo partly drawn)	.	-2	.	-11	.	.
CN(C)C1C(=O)C(C(N)=O)=C(O)C2(O)C(=O)C3=C(O)c4c(O)cccc4C(C)(O)C3C(O)C12 (stereo not drawn)	40*	1	5	0	0	2
CC(=Nc1ccc2c(c1)CCC2)c1c(O)n(C)c(=O)n(C)c1=O	.	.	-11	.	.	.
Cc1cccc(NP(C)(=O)c2nc3c(s2)CCCC3)c1 (stereo not drawn)	-1	6	143*	-4	0	.
Cc1cccc(OP(=O)(Nc2cccnc2)Oc2cccc(C)c2)c1	.	.	.	3	.	0
C[C@]12CC[C@H](OS(=O)(=O)O)CC1=CC[C@@H]1[C@@H]2CC[C@]2(C)C(=O)CC[C@@H]12	-4	-8	-2	4	0	0
CN1C2CN(CC(F)(F)F)CC1C2c1ccc(Br)cc1 (stereo not drawn)	.	2	.	-19	.	.
O=C1NC(=S)N(c2ccc(Cl)cc2)C(=O)/C1=C/N1CCN(C(=O)c2ccco2)CC1	.	.	77*	.	.	.
O=P(Nc1cccnc1)(Oc1ccccc1Cl)Oc1ccccc1Cl	0	-33*	.	4	0	-2
COc1ccc(-n2nnnc2C(CCSC)N2CCC3(CC2)C(=O)NCN3c2ccccc2)cc1 (stereo not drawn)	4	-21*	-9	.	0	-1
O=c1c2ccccc2nc(/C=C/c2ccc3c(c2)OCO3)n1-c1ccccc1	1	-17	.	-2	0	0
CC(=O)N1C[C@@H]2N[C@H](C1)C2c1ccccc1 (stereo partly drawn)	.	0	.	-6	.	.
C=CCN1[C@@H]2CN(C(=O)NC(C)C)C[C@H]1C2c1ccccc1 (stereo partly drawn)	.	-1	.	-5	.	.
CC(=O)N1CCN(Cc2ccc(Cl)nc2)CC1	-2	-10	2	-3	0	0
CCOC(=O)[C@@H]1[C@@H]2NC(=O)N(C)[C@@]1(C)Oc1ccccc12	-3	.	.	.	0	.
O=C1NC(=O)C(=Cc2ccc(-c3ccc(F)cc3O)o2)C(=O)N1	0	21	.	7	43*	0
